# NOD2-RIPK2 inh: NOD2-RIPK2 binding disruptors in cells, primary screen, fluorescence, CHO cells, BLA complementation; CCF4 ratio; inhibition, % at 4.98 µM; AID 624267, 2012; Receptor-interacting serine/threonine-protein kinase 2 (Homo sapiens), O43353; actives 0.38% (n = 360,000); in the data active = inhibition above about 21%;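 also: 0% = vehicle only and 100% = reference blocker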
# TLR4 MyD88 comp: inhibitors of TLR4-MyD88 association in cells, primary screen, cell-based, HeLa CL3-4, BLA complementation, FRET ratio; Toll-like receptor 4 (Homo sapiens) + Myeloid differentiation primary response protein …; HeLa CL3-4 TLR4/MyD88 BLA complementation; inhibition, % at 8.4 µM; actives 0.18% (n = 200,000); in the data active = inhibition above about 25%;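 also: 0% = vehicle and 100% = reference inhibitor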
# SR-BI DiI-HDL act: activators of SR-BI mediated DiI-HDL uptake, primary screen, ldlA[mSR-BI] CHO cells, DiI fluorescence; actives 0.096% (n = 320,000); activation, % at 12.5 µM; AID 504775, 2011; 3 h; 100 = double the neutral-control signal;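 active = mean replicate activation of at least 60% and every replicate at or above 60%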;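 also: 0% = median plate neutral-control signal and 100% = twice that signal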
#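 system = CHO ldlA[mSR-BI] cells, LDL receptor-null, SR-BI overexpressing | medium = Ham's F12 with 0.5% BSA, HEPES 25 mM, pH 7.4 | probe or stimulus = DiI-HDL 10 µg/mL | compound dosing = single-point compound dose | incubation = compound exposure 3 h, 37 °C | technique = DiI fluorescence, bottom read | read-out = cell-associated DiI fluorescence as measure of HDL uptake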
# SR-BI DiI inh: inhibitors of SR-BI mediated HDL lipid uptake, primary screen, ldlA[mSR-BI] cells, fluorescence, single point | Scavenger receptor class B member 1 (Mus musculus), Q61009 | ldlA[mSR-BI] CHO cells, DiI-HDL uptake fluorescence, 3 h | inhibition, % at 12.5 µM | actives 0.96% (n = 320,000) | AID 488896, 2010;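 active = mean replicate inhibition of at least 70% and a set share of replicates each scoring 70 or more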;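 also: 0% = median of neutral control wells and 100% = median of positive control wells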
# TLR9-MyD88 block: inhibitors of TLR9-MyD88 association in cells, primary screen, cell-based, CHO, BLA complementation, fluorescence | CCF4 FRET ratio | actives 0.21% (n = 340,000) | Toll-like receptor 9 (Homo sapiens) + Myeloid differentiation primary response protein … | AID 504734, 2011 | inhibition, % at 4.98 µM;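 active = inhibition above the mean over all tested compounds plus 3 SD, cut at about 21% in these data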;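 also: 0% = DMSO only wells and 100% = clavulanate BLA inhibitor control wells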
# Lipid droplet: inhibitors of hepatocyte lipid droplet formation, primary screen, imaging, high-throughput imaging, BODIPY stain. actives 0.4% (n = 240,000). AID 1656, 2009. inhibition, % at 6.5 µM. AML12 mouse hepatocytes, oleate lipid droplets;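 active = lipid droplet intensity inhibited by at least 50%, with more than 500 cells counted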
#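 Test system: AML12 mouse liver cells; schedule: overnight exposure; technique: high-content imaging of BODIPY-stained droplets and DAPI nuclei; read-out: % inhibition of corrected integrated BODIPY droplet signal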
# TLR4-MyD88 conf: TLR4-MyD88 association inhibitors, retest, confirmation, cell-based, HeLa CL3-4, BLA complementation, FRET ratio. inhibition, % at 8.4 µM. CCF4 FRET ratio. actives 50% (n = 350). shares compounds with TLR4 MyD88 comp;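 active = mean inhibition across three repeat runs above about 25% carried over from the earlier screen, limit read from the data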;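 also: plate controls were DMSO only for no effect and clavulanic acid blocking BLA at full dose for full effect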
# BLA inhibitor ct: counter-screen for TLR4-MyD88 inhibitors: beta-lactamase reporter inhibitors; shares compounds with TLR4 MyD88 comp; HeLa BLA reporter, CCF4 FRET ratio; inhibition, % at 8.4 µM; actives 63% (n = 350); AID 1237;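 active = mean inhibition over three repeats above about 26% taken from the earlier screen, limit read from the data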;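 also: HeLa cells stably expressing beta-lactamase reporter as counterscreen for TLR4-MyD88 inhibitors; 0% = DMSO and 100% = clavulanic acid full inhibition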
# TLR9-MyD88 conf: TLR9-MyD88 association inhibitors, retest, confirmation, cell-based, CHO, BLA complementation, fluorescence, triplicate; CCF4 FRET ratio; inhibition, % at 4.98 µM; AID 540250, 2011; actives 51% (n = 680); shares compounds with TLR9-MyD88 block;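 active = mean inhibition across three repeats above about 21% taken from the earlier screen, limit read from the data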;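 also: blue over green emission ratio reports constitutive TLR9 MyD88 association via BLA complementation; 0% = DMSO vehicle wells and 100% = clavulanate BLA inhibitor wells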
# BLA counter: beta-lactamase reporter inhibitors in CHO cells, artefact control for TLR9-MyD88 binding inhibitor project, cell-based, fluorescence; shares compounds with TLR9-MyD88 block; inhibition, % at 4.98 µM; CHO-BLA cells, CCF4 FRET ratio, BLA reporter; AID 540251, 2011; actives 7% (n = 680);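 active = mean inhibition above a 50% cutoff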;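 also: counterscreen of TLR9-MyD88 hits on CMV-driven BLA in CHO-K1 cells; 0% = DMSO alone and 100% = clavulanate blocking BLA; higher means less blue over green ratio so more BLA blockade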
# TLR9 CHO cytotox: CHO cell viability loss – luminescence, single concentration, cytotoxicity control for TLR9-MyD88 binding inhibitor project; shares compounds with TLR9-MyD88 block; TLR9-MyD88 CHO cells cytotoxicity; inhibition, % at 4.98 µM; actives 39% (n = 680); AID 588336, 2011; in the data active = inhibition above about 11%
# * = called active by the depositor; nt = no result given. Sampled rows, rich in hits. Any-hit rate of the full collection: about 1.6%.
SMILES,NOD2-RIPK2 inh,TLR4 MyD88 comp,SR-BI DiI-HDL act,SR-BI DiI inh,TLR9-MyD88 block,Lipid droplet,TLR4-MyD88 conf,BLA inhibitor ct,TLR9-MyD88 conf,BLA counter,TLR9 CHO cytotox
CCCCn1c(=O)[nH]c(=O)c2c1nc(-c1ccc(C(F)(F)F)cc1)n2C,-4,-1,nt,nt,-1,18,nt,nt,nt,nt,nt
COc1cccc(/C=N/N2CCN(c3ccc(Cl)cc3)CC2)c1OC,-1,nt,-5,5,2,0,nt,nt,nt,nt,nt
O=[N+]([O-])c1cccc(N2Cc3ccccc3C2)c1,-3,1,-7,7,-10,6,nt,nt,nt,nt,nt
CCCCNC(=O)N1CCN(C/C=C/c2ccccc2)CC1,-1,25*,13,-13,-8,-2,-4,-1,nt,nt,nt
CCOC(=O)/C(=C\c1cccnc1)C(=O)c1cc(C(C)=O)c(Nc2ccccc2)s1,89*,49*,-12,12,41*,-3,53*,41*,49*,32,98*
COc1cccc(NC(=O)CN(C)C(=O)c2cc(S(=O)(=O)N3CCCCCC3)ccc2OC)c1,0,nt,-14,14,-5,nt,nt,nt,nt,nt,nt
CC(=O)Nc1sc(/C(C#N)=C\c2cccc(Cl)c2)nc1-c1ccc(C)cc1,20,31*,-82,82*,32*,-31,86*,112*,80*,81*,2
O=c1c(Cl)c(Cl)cnn1Cc1ccc(F)cc1,17,27*,38,-38,11,-8,16,7,nt,nt,nt
CC(=NNc1nc2ccccc2s1)c1ncccn1,9,nt,-14,14,20,nt,nt,nt,nt,nt,nt
COc1ccccc1N1CCN(C(=O)COc2cc(C)cc(C)c2)CC1,2,26*,-44,44,-6,-13,-5,-2,nt,nt,nt
Cc1cccc(NC2=Nc3ccccc3N3C2=Nc2c(c(C)nn2-c2ccccc2)C3c2ccc(O)c(O)c2)c1 (stereo unspecified),14,62*,-103,103*,30*,nt,52*,85*,47*,55*,-5
O=C(OCn1ncc(Cl)c(Cl)c1=O)c1ccc(F)cc1,nt,27*,nt,nt,nt,nt,29*,6,nt,nt,nt
OCCNc1c2ccccc2nc2c(F)c(F)c(F)c(F)c12,2,69*,-13,13,32*,10,84*,107*,43*,49,82*
Cc1ccc(C)c(N(CC(=O)N/N=C/c2ccc(-c3ccc([N+](=O)[O-])cc3)o2)S(=O)(=O)c2ccccc2)c1,7,55*,-37,37,3,nt,58*,87*,nt,nt,nt
Cc1ccc(S(=O)(=O)N2CCN(C(=O)NCc3ccc(F)cc3)CC2)c(C)c1,-13,nt,-33,33,4,3,nt,nt,nt,nt,nt
O=[N+]([O-])c1ccc(N/N=C\c2ccccc2OCc2ccccc2)cc1,18,28*,-43,43,31*,24,23,50*,22*,26,4
CCCCN(C(=O)Cn1ncc(Cl)c(Cl)c1=O)c1c(N)n(CC(C)C)c(=O)[nH]c1=O,-3,nt,nt,nt,-4,3,nt,nt,nt,nt,nt
COc1ccc(C(=O)c2sc3nc(-c4ccccc4)ccc3c2N)cc1OC,15,36*,-57,57,33*,nt,38*,57*,43*,38,9
CCN(CC)c1ccc(/C=C(/C#N)c2nc3ccc(C)cc3[nH]2)c(OC(C)C)c1,34*,35*,-102,102*,23*,nt,13,36*,21*,21,5
O=C(Nc1ccc2c(c1)OCCO2)C1CCCN(S(=O)(=O)c2cnc[nH]2)C1 (stereo unspecified),0,-12,14,-14,1,2,nt,nt,nt,nt,nt
Cc1cc(O)ccc1C1(c2ccc(O)cc2C)OC(=O)c2ccccc21,2,18,5,-5,15,-21,nt,nt,nt,nt,nt
CCCCc1ccc(S(=O)(=O)NC(=O)C2(C)CCN2C(=O)C/C=C/c2ccccc2)cc1 (stereo unspecified),-10,nt,nt,nt,nt,nt,nt,nt,nt,nt,nt
CCOC(=O)C1=C(CSc2nc3c(cc2C#N)CCC3)OC(N)=C(C#N)C1c1ccccc1 (stereo unspecified),-1,-5,-9,9,-56,-3,nt,nt,nt,nt,nt
O=S(=O)(c1ccc(F)c(F)c1)N1CCCCCCC1,8,nt,nt,nt,2,nt,nt,nt,nt,nt,nt
CC1=NOC(=O)/C1=C\c1ccc(-c2ccc(Cl)cc2Cl)o1,-8,28*,-129,129*,-11,nt,11,-13,nt,nt,nt
CCCCN(C)CC(O)Cn1cc(/C=C/C(=O)c2cccs2)c2ccccc21 (stereo unspecified),44*,39*,6,-6,46*,4,39*,68*,30*,28,5
COc1ccc(CS(=O)(=O)/C(Cl)=C(/Cl)C(=O)Nc2ccc(OC)nc2)cc1,73*,25*,-11,11,31*,3,22,14,32*,24,100*
CCn1c(SCC(=O)NCc2ccccc2)nc2nc3c(cc2c1=O)CCCC3,3,25*,9,-9,2,nt,-4,4,nt,nt,nt
COc1ccc(-c2csc(NC(CO)c3nc4ccccc4n3CCOCCO)n2)cc1 (stereo unspecified),-5,nt,3,-3,0,nt,nt,nt,nt,nt,nt
Cc1ccc(S(=O)(=O)Oc2ccccc2/C=N/N=C(N)N)cc1,-6,-2,17,-17,-4,-1,nt,nt,nt,nt,nt

# Source: PubChem (several laboratories)
